Data on 17 compounds can be found in ChEMBL document CHEMBL1124060, “2-Ethynylbenzenealkanamines. A new class of calcium entry blockers” (1988).

Holding throughout (assay type): functional
For assay [1], the species on record is Cavia porcellus. The experiment in a line: Concentration needed to elicit a 75% increase beyond control in coronary flow in ''Langendorff'', guinea pig heart (in vitro). A digest of the protocol:
(§1)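 Isolated Langendorff-perfused guinea pig hearts infused with a range of drug concentrations; force (g), rate (beats/min) and coronary flow (mL/min) recorded. A linear regression of percent-control flow gives C175, the micromolar concentration raising flow to 175% of control, reported only if within the tested range. Raw data analysed by paired t tests.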

For assay [2], the species on record is Cavia porcellus. The experiment in a line: Concentration needed to achieve a 75% increase in coronary blood flow in 'Langendorff', guinea pig heart (in vitro negative inotropic activity). A digest of the protocol: as §1
The species named for assay [3] is Cavia porcellus. The experiment in a line: Concentration needed to achieve a 75% increase in coronary blood flow in 'Langendorff', guinea pig heart (in vitro Negative inotropic potency). A digest of the protocol:
as §1

Assay [4] relates to Rattus norvegicus. The experiment in a line: Ability to lower blood pressure in the spontaneously hypertensive rat (SHR) at 3 mg/kg (p.o.). As to conditions: route oral. A digest of the protocol:
(§2)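 Spontaneously hypertensive rats dosed orally at the stated dose; read-out is the maximum fall in blood pressure (mmHg), with significance shown as P.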

Assay [5] relates to Rattus norvegicus. The experiment in a line: Ability to lower blood pressure in the spontaneously hypertensive rat (SHR) at 10 mg/kg (p.o.). Particulars: route oral. A digest of the protocol:
as §2

Assay [6] concerns Rattus norvegicus. The experiment in a line: Ability to lower blood pressure in the spontaneously hypertensive rat (SHR) at 30 mg/kg (p.o.). Particulars: route oral. A digest of the protocol:
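Spontaneously hypertensive rats were given a single oral dose of the compound. The read-out was the maximum fall in blood pressure, in mmHg, after that dose. A P value for significance was reported with each value.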

Take `COc1cccc(CCN(C)C(C)Cc2cc(OC)ccc2C#Cc2ccccc2)c1` (centres undefined): the C175 in assay [1] was 0.0035 µM. For the same compound, the “Contractile force, % of control” value in assay [2] came to 95%. For the same compound, the “P (Ei)” value in assay [3] is 0.21. In addition, the “Max fall in blood pressure” value in assay [4] came out at 67 mmHg.

`COc1ccc(C#Cc2ccc(C#N)cc2)c(CC(C)N(C)CCc2ccc(OC)c(OC)c2)c1` (centres undefined) had a C175 in assay [1] of 0.45 µM. In assay [2], the “Contractile force, % of control” value is 75%. Further, the “P (Ei)” value in assay [3] is on record as less than 0.05. The “Max fall in blood pressure” value in assay [5] was determined as 27 mmHg.

In turn, `COc1ccc(C#CCCc2ccccc2)c(CCCN(C)CCc2ccc(OC)c(OC)c2)c1` gave a C175 in assay [1] of 1.25 µM. For the same compound, the “Contractile force, % of control” value in assay [2] was determined as 100%. Moreover, in assay [3], the “P (Ei)” value was greater than 0.5. Moreover, the “Max fall in blood pressure” value in assay [5] turned out to be 12 mmHg.

With `CCC#Cc1ccc(OC)cc1CCCN(C)CCc1ccc(OC)c(OC)c1`, in assay [1], the C175 was found to be 1 µM. The “Contractile force, % of control” value in assay [2] is 80%. Moreover, the “P (Ei)” value in assay [3] was less than 0.05. Moreover, the “Max fall in blood pressure” value in assay [5] worked out at 24 mmHg.

`COc1ccc(C#Cc2ccccc2)c(CC(C)N(C)CCCCc2ccccc2)c1` (centres undefined) gave a C175 in assay [1] of 2.75 µM. The “Contractile force, % of control” value in assay [2] was 90%. Further, in assay [3], the “P (Ei)” value is on record as greater than 0.05. Moreover, the “Max fall in blood pressure” value in assay [6] is 74 mmHg.

In assay [1], `COc1ccc(C#Cc2ccc(C(F)(F)F)cc2)c(CC(C)N(C)CCc2ccc(OC)c(OC)c2)c1` (centres undefined) gave a C175 of 2 µM. Moreover, the “Contractile force, % of control” value in assay [2] was found to be 90%. The “P (Ei)” value in assay [3] is greater than 0.5. The “Max fall in blood pressure” value in assay [6] came out at 49 mmHg.

For the compound `COc1ccc(C#Cc2ccccc2)c(CC(C)NCCc2ccc(Cl)cc2)c1` (centres undefined), the C175 in assay [1] was greater than 3 µM. Also, the “Contractile force, % of control” value in assay [2] is listed as greater than 25%. For the same compound, the “P (Ei)” value in assay [3] is recorded as less than 0.05. Also, in assay [5], the “Max fall in blood pressure” value turned out to be 39 mmHg.

`COc1ccc(C#Cc2ccccc2)c(CC(C)NCCc2cccc(Cl)c2Cl)c1` (centres undefined): the C175 in assay [1] came out at 0.0048 µM. Further, in assay [2], the “Contractile force, % of control” value is given as 83%. For the same compound, the “P (Ei)” value in assay [3] was found to be 0.031. The “Max fall in blood pressure” value in assay [4] is on record as 45 mmHg.

As for `COc1ccc(CCN(C)C(C)Cc2ccccc2C#Cc2ccccc2)cc1OC` (centres undefined), the C175 in assay [1] worked out at 0.2 µM. Besides, the “Contractile force, % of control” value in assay [2] is given as 90%. In assay [3], the “P (Ei)” value is listed as greater than 0.05. For the same compound, the “Max fall in blood pressure” value in assay [5] came to 13 mmHg.

`CCCCCCN(C)C(C)Cc1cc(OC)ccc1C#Cc1ccccc1` (centres undefined) gave a C175 in assay [1] greater than 3 µM. Besides, the “Max fall in blood pressure” value in assay [5] is listed as 48 mmHg.

The compound `COc1ccc(C#Cc2ccc(SC)cc2)c(CC(C)N(C)CCc2ccc(OC)c(OC)c2)c1` (centres undefined) came in with a C175 in assay [1] of 0.55 µM. For the same compound, in assay [2], the “Contractile force, % of control” value stood at 80%. Moreover, in assay [3], the “P (Ei)” value is reported as 0.5. Also, in assay [6], the “Max fall in blood pressure” value came out at 45 mmHg.

With `COc1ccc(C#Cc2ccc(C(C)C)cc2)c(CC(C)N(C)CCc2ccc(OC)c(OC)c2)c1` (centres undefined), the C175 in assay [1] worked out at 4.04 µM. For the same compound, in assay [2], the “Contractile force, % of control” value amounted to 34%. The “P (Ei)” value in assay [3] is on record as less than 0.001. Besides, the “Max fall in blood pressure” value in assay [4] came to 13 mmHg.

The compound `COc1ccc(C#Cc2ccccc2)c(CC(C)N(C)CCc2ccccc2)c1` (centres undefined) showed a C175 in assay [1] of 0.5 µM. For the same compound, in assay [2], the “Contractile force, % of control” value turned out to be 115%. Besides, in assay [3], the “P (Ei)” value is greater than 0.5. Also, the “Max fall in blood pressure” value in assay [5] is recorded as 43 mmHg.

The compound `COc1ccc(C#Cc2ccc(Cl)cc2)c(CC(C)N(C)CCc2ccc(OC)c(OC)c2)c1` (centres undefined) displayed a C175 in assay [1] of 0.3 µM. In assay [2], the “Contractile force, % of control” value is 85%. For the same compound, the “P (Ei)” value in assay [3] is on record as greater than 0.5. Further, in assay [6], the “Max fall in blood pressure” value is recorded as 46 mmHg.

In the case of `COc1ccc(C#Cc2ccccc2)c(CC(C)NCCc2ccc([N+](=O)[O-])cc2)c1` (centres undefined), the C175 in assay [1] is greater than 3 µM. Moreover, in assay [2], the “Contractile force, % of control” value is listed as greater than 66%. In addition, the “P (Ei)” value in assay [3] is reported as less than 0.05 Ei. In addition, in assay [6], the “Max fall in blood pressure” value is recorded as 66 mmHg.

For the compound `COc1ccc(C#Cc2ccccc2)c(CC(C)N(C)Cc2ccc(OC)c(OC)c2)c1` (centres undefined), the C175 in assay [1] was 3 µM. In assay [2], the “Contractile force, % of control” value is 50%. Further, the “P (Ei)” value in assay [3] is on record as less than 0.05. For the same compound, the “Max fall in blood pressure” value in assay [5] is listed as 20 mmHg.

On to `COc1cccc(CC(C)NCCc2ccc(OC)c(OC)c2)c1` (centres undefined), for which the C175 in assay [1] is greater than 10 µM. Moreover, the “Max fall in blood pressure” value in assay [6] was found to be 18 mmHg.
